Experimental data from ChEMBL document CHEMBL3576779, “Cyclic colisporifungin and linear cavinafungins, antifungal lipopeptides isolated from Colispora cavincola” (J Nat Prod, 2015).
Values after ≈ are worked out from the molar mass of the structure shown. Active and inactive are the calls of the source. No cut-off for these calls is given here. Non-standard residues stand in square brackets, D forms with d. Residues, ends and D or L forms follow the SMILES beside them. *: point of attachment. Pro(4R-Me) = C[C@H]1CN[C@H](C(=O)O)C1; Oleoyl = CCCCCCCC/C=C\CCCCCCCC(=O)*; hSer = N[C@@H](CCO)C(=O)O; Alaol = C[C@@H](CO)N*

Tests used:
[1] = tested on: Candida albicans; assay: Antifungal activity against Candida albicans MY1055 after 24 hrs by 2-fold serial dilution method; type: functional; settings: MY1055, 24 h
Method in brief: (§1)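 Cells were inoculated at 10^5 CFU/mL into 2-fold serial compound dilutions in growth medium and incubated at 37 °C. The MIC was recorded after 24 h as the lowest concentration inhibiting visible growth. Where given, the MIC80 is 80% inhibition, reported as prominent inhibition.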

[2] = tested on: Candida tropicalis; assay: Antifungal activity against Candida tropicalis ATCC 750 after 24 hrs by 2-fold serial dilution method; type: functional; settings: ATCC 750, 24 h; method in brief: as §1
[3] = tested on: Pichia kudriavzevii; assay: Antifungal activity against Candida krusei ATCC 6258 after 24 hrs by 2-fold serial dilution method; type: functional; settings: ATCC 6258, 24 h; method in brief: as §1
[4] = tested on: Candida parapsilosis; assay: Antifungal activity against Candida parapsilosis ATCC 22019 after 24 hrs by 2-fold serial dilution method; type: functional; settings: ATCC 22019, 24 h; method in brief: as §1
[5] = tested on: Clavispora lusitaniae; assay: Antifungal activity against Clavispora lusitaniae ATCC 34449 after 24 hrs by 2-fold serial dilution method; type: functional; settings: ATCC 34449, 24 h; method in brief: as §1
[6] = tested on: Nakaseomyces glabratus; assay: Antifungal activity against Candida glabrata ATCC 90030 after 24 hrs by 2-fold serial dilution method; type: functional; settings: ATCC 90030, 24 h; method in brief: as §1
[7] = tested on: Aspergillus fumigatus; assay: Antifungal activity against Aspergillus fumigatus MF5668 after 48 hrs by 2-fold serial dilution method; type: functional; settings: MF5668, 48 h
Method in brief: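 Broth microdilution MIC test: the inoculum was 10^5 CFU/mL, with a 2-fold serial dilution of compound in growth medium at 37 °C. The MIC was read after 48 h incubation as the lowest concentration inhibiting visible growth. Where given, the MIC80 is 80% inhibition, reported as prominent inhibition.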

[8] = tested on: Candida albicans; assay: Antifungal activity against Candida albicans MY1055 after 24 hrs by 2-fold serial dilution method in presence of 50% mouse serum; type: functional; settings: MY1055, 24 h
[9] = tested on: Candida albicans; assay: Potentiation of caspofungin-induced antifungal activity against Candida albicans MY1055 at 1 ug/ml after 24 hrs by checkerboard method; type: functional, organism-based
Method in brief: (§2)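 Checkerboard of double dilutions: caspofungin at final 0.24–0.00018 μg/mL (columns) crossed with test compound at final 8–0.015 μg/mL (rows) in the central 80 wells of one plate. Caspofungin dose–response curves gave IC50 values at each compound level.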

[10] = tested on: Aspergillus fumigatus; assay: Antifungal activity against Aspergillus fumigatus ATCC 46645 after 24 hrs by resazurin test in presence of caspofungin; type: functional; settings: ATCC 46645, 24 h
Method in brief: (§3)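 Tested with and without sublethal caspofungin (0.015 μg/mL for A. fumigatus, 0.03 μg/mL for C. albicans) at 37 °C for 24 h. Resazurin 0.002% added 3–4 h before reading; fluorescence read at ex 570/em 615 nm. C. albicans was grown overnight in SDB, set to OD600 0.25 in RPMI-modified medium (pH 7.1) and diluted 1:10. Run in triplicate.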

[11] = tested on: Aspergillus fumigatus; assay: Potentiation of caspofungin-induced antifungal activity against Aspergillus fumigatus ATCC 46645 at 2 ug/ml after 24 hrs by checkerboard method relative to control; type: functional; method in brief: as §2
[12] = tested on: Candida albicans; assay: Antifungal activity against Candida albicans MY1055 after 24 hrs by resazurin test in presence of caspofungin; type: functional; settings: MY1055, 24 h; method in brief: as §3
[13] = tested on: Aspergillus fumigatus; assay: Antifungal activity against Aspergillus fumigatus ATCC 46645 at 8 ug/ml after 24 hrs by resazurin test; type: functional, organism-based; method in brief: as §3
[14] = tested on: Nakaseomyces glabratus; assay: Antifungal activity against Candida glabrata MY992 at 8 ug/ml after 24 hrs by resazurin test; type: functional, organism-based
[15] = tested on: Candida albicans; assay: Antifungal activity against Candida albicans MY1055 at 8 ug/ml after 24 hrs by resazurin test; type: functional, organism-based; method in brief: as §3
[16] = tested on: Aspergillus fumigatus; assay: Antifungal activity against Aspergillus fumigatus ATCC 46645 assessed as growth inhibition after 24 hrs by checkerboard method; type: functional, organism-based; settings: ATCC 46645, 24 h; method in brief: as §2

MIC [10] [µg/mL]	MIC [12] [µg/mL]	Compound	MIC [1] [µg/mL]	MIC [2] [µg/mL]	MIC [3] [µg/mL]	MIC [4] [µg/mL]	MIC [5] [µg/mL]	MIC [6] [µg/mL]	MIC [7] [µg/mL]	MIC80 [7] [µg/mL]	MIC [8] [µg/mL]	Activity [9]	fold change (FC) [11]	Activity [13]	Activity [14]	Activity [15]	IC50 [16] [nM]
		CCCCCCCC/C=C\CCCCCCCC(=O)N[C@H](C(=O)N1C[C@H](C)C[C@H]1C(=O)N[C@H](C(=O)N[C@@H](CCO)C(=O)N[C@@H](C)CO)C(C)C)[C@@H](C)O (Oleoyl-T[Pro(4R-Me)]V[hSer]-Alaol)	> 32	> 32	> 32	> 32	> 32	> 32									
		CCCCCCCC/C=C\CCCCCCCC(=O)N[C@H](C(=O)N1C[C@H](C)C[C@H]1C(=O)N[C@H](C(=O)N[C@@H](CCOC(C)=O)C(=O)N[C@@H](C)C=O)C(C)C)[C@@H](C)O (Oleoyl-T[Pro(4R-Me)]V[hSer](Ac)A-aldehyde)	2 (≈ 2.53 µM)	0.5 (≈ 0.631 µM)	4 (≈ 5.05 µM)	2 (≈ 2.53 µM)	2 (≈ 2.53 µM)	2 (≈ 2.53 µM)	> 32	8 (≈ 10.1 µM)	> 32						
4	2	CCCCCCCCCCCC(=O)N[C@@H](CCC(N)=O)C(=O)N[C@@H]1C(=O)NCCC(=O)N[C@H](Cc2c[nH]c3ccccc23)C(=O)N[C@@H](CO)C(=O)N[C@H](Cc2ccccc2)C(=O)O[C@@H]1C										Active	5.3	inactive	inactive	inactive	
		CC[C@H](C)C[C@H](C)CCCCCCCCC(=O)N[C@H]1C[C@@H](O)[C@@H](NCCN)NC(=O)[C@@H]2[C@@H](O)CCN2C(=O)[C@H]([C@H](O)CCN)NC(=O)[C@H]([C@H](O)[C@@H](O)c2ccc(O)cc2)NC(=O)[C@@H]2C[C@@H](O)CN2C(=O)[C@H]([C@@H](C)O)NC1=O [CASPOFUNGIN]															33
		CCCCCCCC/C=C\CCCCCCCC(=O)N[C@H](C(=O)N1C[C@H](C)C[C@H]1C(=O)N[C@H](C(=O)N[C@@H](CCO)C(=O)N[C@@H](C)C=O)C(C)C)[C@@H](C)O (Oleoyl-T[Pro(4R-Me)]V[hSer]A-aldehyde)	2 (≈ 2.67 µM)	0.5 (≈ 0.667 µM)	2 (≈ 2.67 µM)	2 (≈ 2.67 µM)	2 (≈ 2.67 µM)	2 (≈ 2.67 µM)	> 32	8 (≈ 10.7 µM)	> 32						
